# Laboratory results reported in ChEMBL document CHEMBL4020721 (Eur J Med Chem, 2017).
# How the values were obtained:
# [1] = target: Tyrosine-protein kinase ABL1 (Homo sapiens, UniProt P00519); assay: Inhibition of ABL (unknown origin) using FAM-labeled peptide as substrate preincubated for 5 to 10 mins followed by substrate/ATP addition measured after 30 to 60 mins by mobility shift assay
# Outline: (§1)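 Caliper mobility-shift assay with FAM-labeled peptide substrate. Buffer: 50 mM HEPES pH 7.5, 0.0015% Brij-35, 10 mM MgCl2, 2 mM DTT, with kinase-specific enzyme levels. […] Incubation was 30-60 min at 28°C, stopped with EDTA buffer. Read-out was % conversion.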
# [2] = tested on: NCI-H1993; assay: Antitumor activity against human NCI-H1993 cells xenografted in BALB/c athymic nude mouse assessed as tumor growth inhibition at 0.1 mg/kg, po administered once daily for 3 weeks; type: functional; conditions: 504 h, read-out: TGI
# Outline: (§2)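 BALB/c nude mice, 5-6 weeks old, kept under SPF conditions, received 7×10^6 NCI-H1993 cells s.c. in the right flank. At 150-250 mm³ they were sorted and randomized, n=7 per group, with vehicle controls. Dosing was oral, once daily for 3 weeks. […] Mean±SEM, Student's t-test.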
# [3] = tested on: SNU-5; assay: Antitumor activity against human SNU5 cells xenografted in BALB/c athymic nude mouse assessed as percent tumor regression at 0.3 mg/kg, po administered once daily for 2 weeks; type: functional
# Outline: (§3)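 Nude BALB/c mice, 5-6 weeks old, under SPF conditions, were implanted s.c. in the right flank with 6×10^6 SNU-5 cells. Groups were sorted at 100-200 mm³, n=6, with vehicle controls. Oral dosing once daily for 2 weeks. Percent tumor regression = 100% × (treated day 0 − treated final)/treated day 0. Mean±SEM, Student's t-test.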
# [4] = tested on: SNU-5; assay: Antitumor activity against human SNU5 cells xenografted in BALB/c athymic nude mouse assessed as tumor regression at 1 mg/kg, po administered once daily for 2 weeks; type: functional; outline: as §3
# [5] = target: ALK tyrosine kinase receptor (Homo sapiens, UniProt Q9UM73); assay: Inhibition of ALK (unknown origin) using FAM-labeled peptide as substrate preincubated for 5 to 10 mins followed by substrate/ATP addition measured after 30 to 60 mins by mobility shift assay; outline: as §1
# [6] = target: CYP2C19 (Homo sapiens, UniProt P33261); assay: Time dependent irreversible inhibition of CYP2C19 in human liver microsomes at 10 uM preincubated with compound followed by NADPH addition by LC-MS/MS analysis; type: ADME
# Outline: (§4)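 HLM (0.2 mg/ml) with 10 µM compound were preincubated 0, 5, 10 or 20 min at 37°C with 1 mM NADPH or PBS. Substrate cocktail (halved concentrations) plus NADPH was then added for 10 min. Metabolites were measured by LC-MS/MS. Kobs is the slope of relative activity versus preincubation time.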
# [7] = target: Ephrin type-A receptor 2 (Homo sapiens, UniProt P29317); assay: Inhibition of EPHA2 (unknown origin) using FAM-labeled peptide as substrate preincubated for 5 to 10 mins followed by substrate/ATP addition measured after 30 to 60 mins by mobility shift assay; outline: as §1
# [8] = tested on: NCI-H1993; assay: Antitumor activity against human NCI-H1993 cells xenografted in BALB/c athymic nude mouse assessed as tumor growth inhibition at 10 mg/kg, po administered once daily for 3 weeks; type: functional; conditions: 504 h, read-out: TGI; outline: as §2
# [9] = target: Hepatocyte growth factor receptor (Homo sapiens, UniProt P08581); assay: Inhibition of c-MET (unknown origin) using TK substrate-biotin peptide as substrate preincubated for 5 to 10 mins followed by ATP addition measured after 30 mins by HTRF assay
# [10] = target: Receptor tyrosine-protein kinase erbB-4 (Homo sapiens, UniProt Q15303); assay: Inhibition of ERBB4 (unknown origin) using FAM-labeled peptide as substrate preincubated for 5 to 10 mins followed by substrate/ATP addition measured after 30 to 60 mins by mobility shift assay; outline: as §1
# [11] = target: T1, CYP1A2 (Homo sapiens, UniProt P05177); assay: Time dependent irreversible inhibition of CYP1A2 in human liver microsomes at 10 uM preincubated with compound followed by NADPH addition by LC-MS/MS analysis; type: ADME; conditions: liver microsomes; outline: as §4
# T1 sequence (P05177 whole entry): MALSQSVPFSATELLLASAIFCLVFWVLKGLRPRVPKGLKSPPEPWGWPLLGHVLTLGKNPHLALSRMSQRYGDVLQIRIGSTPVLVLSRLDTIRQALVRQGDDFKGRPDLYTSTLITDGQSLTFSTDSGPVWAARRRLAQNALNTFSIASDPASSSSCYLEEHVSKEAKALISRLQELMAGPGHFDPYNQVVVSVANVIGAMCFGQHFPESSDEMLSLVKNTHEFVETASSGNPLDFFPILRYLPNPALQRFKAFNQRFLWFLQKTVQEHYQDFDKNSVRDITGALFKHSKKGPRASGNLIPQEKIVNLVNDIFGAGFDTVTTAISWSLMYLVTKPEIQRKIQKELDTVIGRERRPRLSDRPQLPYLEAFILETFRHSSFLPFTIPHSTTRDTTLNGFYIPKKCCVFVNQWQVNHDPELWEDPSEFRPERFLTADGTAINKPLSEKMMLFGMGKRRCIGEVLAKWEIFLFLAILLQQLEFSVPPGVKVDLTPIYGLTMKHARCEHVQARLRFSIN
# [12] = target: Proto-oncogene tyrosine-protein kinase Src (Homo sapiens, UniProt P12931); assay: Inhibition of c-Src (unknown origin) using FAM-labeled peptide as substrate preincubated for 5 to 10 mins followed by substrate/ATP addition measured after 30 to 60 mins by mobility shift assay; outline: as §1
# [13] = target: Vascular endothelial growth factor receptor 2 (Homo sapiens, UniProt P35968); assay: Inhibition of VEGFR2 (unknown origin) using FAM-labeled peptide as substrate preincubated for 5 to 10 mins followed by substrate/ATP addition measured after 30 to 60 mins by mobility shift assay; outline: as §1
# [14] = target: Platelet-derived growth factor receptor alpha (Homo sapiens, UniProt P16234); assay: Inhibition of PDGFRalpha (unknown origin) using FAM-labeled peptide as substrate preincubated for 5 to 10 mins followed by substrate/ATP addition measured after 30 to 60 mins by mobility shift assay; outline: as §1
# [15] = Clearance in Sprague-Dawley rat plasma at 1 mg/kg, iv by UPLC-MS/MS analysis; type: ADME, organism-based
# Outline: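 Male Sprague-Dawley rats (180-220 g) were fasted overnight with free access to water. Dosing was intravenous (n=2) or oral at 6 mg/kg (n=3). Heparinized blood was drawn from 0 to 1440 min. Plasma was frozen at -20°C, then precipitated with acetonitrile containing internal standard, centrifuged and analysed by UPLC-MS/MS.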
# [16] = Volume of distribution at steady state in Sprague-Dawley rat plasma at 1 mg/kg, iv by UPLC-MS/MS analysis; type: ADME, organism-based; conditions: read-out: Vdss
# Outline: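 Male Sprague-Dawley rats (180-220 g), fasted overnight with water available, dosed iv (n=2). Blood on heparin collected from 0 to 1440 min. Plasma obtained by centrifugation and stored at -20°C. Proteins precipitated with acetonitrile containing internal standard, then UPLC-MS/MS. Vss taken from the iv data.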
# [17] = target: Mast/stem cell growth factor receptor Kit (Homo sapiens, UniProt P10721); assay: Inhibition of c-Kit (unknown origin) using FAM-labeled peptide as substrate preincubated for 5 to 10 mins followed by substrate/ATP addition measured after 30 to 60 mins by mobility shift assay; outline: as §1
# Sequence of CYP2C19 (P33261 whole entry): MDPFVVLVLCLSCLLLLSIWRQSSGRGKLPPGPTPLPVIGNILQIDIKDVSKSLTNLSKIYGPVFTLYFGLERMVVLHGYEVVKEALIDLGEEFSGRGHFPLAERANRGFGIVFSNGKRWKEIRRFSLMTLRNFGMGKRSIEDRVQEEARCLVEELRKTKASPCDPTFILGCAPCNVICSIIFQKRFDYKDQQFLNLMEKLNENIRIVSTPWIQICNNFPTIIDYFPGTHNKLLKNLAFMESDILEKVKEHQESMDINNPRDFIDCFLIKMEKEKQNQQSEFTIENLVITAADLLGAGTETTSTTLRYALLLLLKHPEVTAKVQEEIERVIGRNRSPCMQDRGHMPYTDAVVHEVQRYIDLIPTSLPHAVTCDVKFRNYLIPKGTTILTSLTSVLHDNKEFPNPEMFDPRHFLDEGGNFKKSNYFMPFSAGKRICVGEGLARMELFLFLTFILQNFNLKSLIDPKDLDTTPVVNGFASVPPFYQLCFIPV
# Sequence of Vascular endothelial growth factor receptor 2 (P35968 whole entry): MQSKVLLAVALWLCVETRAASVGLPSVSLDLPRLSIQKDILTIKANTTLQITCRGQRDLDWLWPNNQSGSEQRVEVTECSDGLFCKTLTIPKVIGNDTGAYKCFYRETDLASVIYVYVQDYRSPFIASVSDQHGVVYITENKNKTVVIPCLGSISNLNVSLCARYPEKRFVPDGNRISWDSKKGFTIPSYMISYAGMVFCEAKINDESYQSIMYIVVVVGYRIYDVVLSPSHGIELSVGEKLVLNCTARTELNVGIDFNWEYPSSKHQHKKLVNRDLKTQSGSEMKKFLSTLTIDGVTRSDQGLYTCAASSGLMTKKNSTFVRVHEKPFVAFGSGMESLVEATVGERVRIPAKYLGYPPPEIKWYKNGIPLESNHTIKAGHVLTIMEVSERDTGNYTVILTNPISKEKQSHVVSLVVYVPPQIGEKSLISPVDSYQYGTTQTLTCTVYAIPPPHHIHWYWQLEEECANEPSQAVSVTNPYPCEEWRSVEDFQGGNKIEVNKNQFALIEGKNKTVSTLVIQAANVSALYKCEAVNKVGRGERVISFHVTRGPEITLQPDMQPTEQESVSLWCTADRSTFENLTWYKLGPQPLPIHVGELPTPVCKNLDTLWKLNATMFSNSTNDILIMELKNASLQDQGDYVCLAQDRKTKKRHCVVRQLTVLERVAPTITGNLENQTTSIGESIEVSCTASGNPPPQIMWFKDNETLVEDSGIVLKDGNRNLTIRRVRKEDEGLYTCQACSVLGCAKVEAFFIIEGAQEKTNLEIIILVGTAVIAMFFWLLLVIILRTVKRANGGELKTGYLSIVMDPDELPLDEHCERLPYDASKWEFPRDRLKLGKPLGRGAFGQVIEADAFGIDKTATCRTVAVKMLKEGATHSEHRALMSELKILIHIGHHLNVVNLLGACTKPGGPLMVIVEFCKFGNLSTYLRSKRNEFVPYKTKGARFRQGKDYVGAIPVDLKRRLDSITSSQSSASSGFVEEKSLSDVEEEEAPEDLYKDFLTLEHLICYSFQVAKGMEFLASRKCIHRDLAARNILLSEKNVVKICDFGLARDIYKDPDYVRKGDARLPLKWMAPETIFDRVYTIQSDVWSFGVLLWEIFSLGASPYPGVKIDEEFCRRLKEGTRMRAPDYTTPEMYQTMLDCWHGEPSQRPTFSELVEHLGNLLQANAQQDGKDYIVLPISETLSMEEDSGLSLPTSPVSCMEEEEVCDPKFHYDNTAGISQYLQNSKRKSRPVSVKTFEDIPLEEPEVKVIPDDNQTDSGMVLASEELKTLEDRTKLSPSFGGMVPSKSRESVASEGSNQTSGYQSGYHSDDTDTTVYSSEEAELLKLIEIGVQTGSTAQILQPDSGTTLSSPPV
# Sequence of Receptor tyrosine-protein kinase erbB-4 (Q15303 whole entry): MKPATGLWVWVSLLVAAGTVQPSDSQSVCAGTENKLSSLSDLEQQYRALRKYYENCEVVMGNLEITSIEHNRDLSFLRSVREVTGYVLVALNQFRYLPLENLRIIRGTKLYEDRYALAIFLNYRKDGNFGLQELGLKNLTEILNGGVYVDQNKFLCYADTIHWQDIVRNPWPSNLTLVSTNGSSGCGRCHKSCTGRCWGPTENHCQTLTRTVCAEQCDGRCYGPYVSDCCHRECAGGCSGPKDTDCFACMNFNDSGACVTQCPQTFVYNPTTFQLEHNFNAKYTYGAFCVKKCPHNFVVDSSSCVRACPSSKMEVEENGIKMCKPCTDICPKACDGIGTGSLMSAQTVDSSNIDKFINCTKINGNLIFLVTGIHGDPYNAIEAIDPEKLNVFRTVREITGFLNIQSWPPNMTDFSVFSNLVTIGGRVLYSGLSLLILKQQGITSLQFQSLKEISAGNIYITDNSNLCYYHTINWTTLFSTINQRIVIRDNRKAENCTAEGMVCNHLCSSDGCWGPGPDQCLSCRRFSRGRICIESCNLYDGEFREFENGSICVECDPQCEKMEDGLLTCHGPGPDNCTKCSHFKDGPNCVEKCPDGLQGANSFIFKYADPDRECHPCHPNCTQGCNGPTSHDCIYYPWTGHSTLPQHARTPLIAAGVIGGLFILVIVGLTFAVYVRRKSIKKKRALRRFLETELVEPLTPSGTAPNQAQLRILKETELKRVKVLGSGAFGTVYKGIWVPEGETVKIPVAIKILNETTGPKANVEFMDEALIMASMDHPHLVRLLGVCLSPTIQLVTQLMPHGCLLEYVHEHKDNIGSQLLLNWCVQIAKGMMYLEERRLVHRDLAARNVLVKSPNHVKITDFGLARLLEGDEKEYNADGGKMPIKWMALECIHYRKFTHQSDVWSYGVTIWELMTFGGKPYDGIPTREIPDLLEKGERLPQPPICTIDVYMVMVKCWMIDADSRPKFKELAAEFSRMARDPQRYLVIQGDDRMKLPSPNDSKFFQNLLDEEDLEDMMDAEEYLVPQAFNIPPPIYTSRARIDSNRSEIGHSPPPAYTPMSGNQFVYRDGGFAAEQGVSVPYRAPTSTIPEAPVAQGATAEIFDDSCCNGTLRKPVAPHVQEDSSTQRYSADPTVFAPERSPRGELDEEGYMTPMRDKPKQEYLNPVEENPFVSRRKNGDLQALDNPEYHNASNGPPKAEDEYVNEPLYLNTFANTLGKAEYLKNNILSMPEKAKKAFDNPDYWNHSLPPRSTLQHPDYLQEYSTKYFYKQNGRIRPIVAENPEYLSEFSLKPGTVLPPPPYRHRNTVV
# Sequence of Proto-oncogene tyrosine-protein kinase Src (P12931 2-536 limits assumed): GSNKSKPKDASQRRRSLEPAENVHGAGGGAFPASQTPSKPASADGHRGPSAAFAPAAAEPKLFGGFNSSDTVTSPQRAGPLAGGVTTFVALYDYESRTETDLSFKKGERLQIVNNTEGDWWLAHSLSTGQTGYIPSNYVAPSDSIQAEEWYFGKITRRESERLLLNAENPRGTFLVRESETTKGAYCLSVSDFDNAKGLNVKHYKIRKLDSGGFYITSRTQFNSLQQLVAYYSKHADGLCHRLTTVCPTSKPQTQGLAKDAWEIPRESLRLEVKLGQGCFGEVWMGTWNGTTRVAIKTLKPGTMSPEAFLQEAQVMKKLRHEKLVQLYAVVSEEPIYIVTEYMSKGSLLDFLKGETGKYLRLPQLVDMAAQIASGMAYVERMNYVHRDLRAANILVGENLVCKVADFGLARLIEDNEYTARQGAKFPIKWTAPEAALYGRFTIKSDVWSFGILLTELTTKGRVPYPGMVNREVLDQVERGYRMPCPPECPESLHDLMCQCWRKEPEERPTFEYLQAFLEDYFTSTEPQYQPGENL
# Sequence of Platelet-derived growth factor receptor alpha (P16234 whole entry): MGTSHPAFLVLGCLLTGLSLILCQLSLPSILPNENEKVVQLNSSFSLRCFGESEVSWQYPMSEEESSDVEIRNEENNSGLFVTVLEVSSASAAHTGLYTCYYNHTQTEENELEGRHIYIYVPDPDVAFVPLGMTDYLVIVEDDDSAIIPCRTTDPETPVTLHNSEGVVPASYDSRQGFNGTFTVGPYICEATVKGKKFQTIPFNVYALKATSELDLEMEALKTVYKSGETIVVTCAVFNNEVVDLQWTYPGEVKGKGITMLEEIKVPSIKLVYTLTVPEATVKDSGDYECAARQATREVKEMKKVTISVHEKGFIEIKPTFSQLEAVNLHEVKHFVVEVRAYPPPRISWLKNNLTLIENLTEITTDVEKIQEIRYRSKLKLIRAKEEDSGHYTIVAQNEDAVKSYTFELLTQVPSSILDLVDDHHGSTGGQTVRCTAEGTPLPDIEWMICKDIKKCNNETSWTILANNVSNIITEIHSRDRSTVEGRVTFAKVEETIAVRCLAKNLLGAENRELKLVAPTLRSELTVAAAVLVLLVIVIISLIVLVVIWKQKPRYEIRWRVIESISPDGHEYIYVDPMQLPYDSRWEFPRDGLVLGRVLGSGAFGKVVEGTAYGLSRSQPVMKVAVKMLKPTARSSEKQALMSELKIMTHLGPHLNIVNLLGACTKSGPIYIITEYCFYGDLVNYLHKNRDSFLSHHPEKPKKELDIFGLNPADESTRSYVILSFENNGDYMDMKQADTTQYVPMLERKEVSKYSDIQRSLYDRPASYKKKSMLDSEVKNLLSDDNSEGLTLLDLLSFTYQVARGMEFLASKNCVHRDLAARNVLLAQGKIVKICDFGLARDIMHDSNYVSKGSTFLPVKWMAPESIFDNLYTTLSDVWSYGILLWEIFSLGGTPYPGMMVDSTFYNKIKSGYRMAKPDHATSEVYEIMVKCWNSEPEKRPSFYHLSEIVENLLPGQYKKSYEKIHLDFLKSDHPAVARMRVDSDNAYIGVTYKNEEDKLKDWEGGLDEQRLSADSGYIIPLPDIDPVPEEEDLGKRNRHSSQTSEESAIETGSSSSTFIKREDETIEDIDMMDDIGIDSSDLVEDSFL
smiles,measurement,setting,value
CC(c1cc2cc(-c3cnn(C)c3)cnc2cc1F)n1nnc2ncc(-c3cnn(CCO)c3)nc21 (stereo in doubt; 14),IC50,[1],> 30 µM
same,inhibition in vivo at 0.1 mg/kg,[2],55.5%
same,Activity,[3],34%
same,Activity,[4],79.2%
same,IC50,[5],> 30 µM
same,inhibition at 10 µM,[6],< 50%
same,IC50,[7],> 30 µM
same,inhibition in vivo at 10 mg/kg,[8],90.8%
same,IC50,[9],0.6 nM
same,IC50,[10],> 30 µM
same,inhibition at 10 µM,[11],< 50%
same,IC50,[12],17.1 µM
same,IC50,[13],18.4 µM
same,IC50,[14],2360 nM
same,clearance,[15],9.67 mL/min/kg
same,Vd,[16],2.1 L/kg
same,IC50,[17],5.4 µM
